For assay [1], the target named is LSD1-CoREST-HDAC1 complex (Homo sapiens, UniProt Q13547). In words: AMC-fluorescence histone deacetylase inhibition assay with purified complex. It counts as biochemical. Conditions: compared with CI-994, Fig 3A.
Assay [2] has as its system HCT116 cells. In words: Cell viability of HCT116 cells by flow cytometry. The settings on record: HCT116, 40μM, 48 hours. The assay is classed as cell-based, human. The procedure, abridged: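 Human colon cancer HCT116 cells were exposed to the test compound at 10 and 40 μM. A reference class I HDAC inhibitor was run alongside. Viability was scored by flow cytometry after 48 h of treatment.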
For orientation: Flow cytometry measures light scatter and fluorescence of single cells or particles in a stream.

Assay [3] has as its system Histone 3 Lysine 56 acetylation (H3K56Ac). In words: H3K56 acetylation by quantitative western blotting in ES cells. Conditions: E14 mouse ES cells, 24h; CI-994 = 40μM, Panobinostat = 30 nM. The assay is classed as cell-based. On the technique in general: In western blotting, separated proteins are transferred to a membrane and probed.

Sequence of LSD1-CoREST-HDAC1 complex (Q13547 whole entry, other chains not shown): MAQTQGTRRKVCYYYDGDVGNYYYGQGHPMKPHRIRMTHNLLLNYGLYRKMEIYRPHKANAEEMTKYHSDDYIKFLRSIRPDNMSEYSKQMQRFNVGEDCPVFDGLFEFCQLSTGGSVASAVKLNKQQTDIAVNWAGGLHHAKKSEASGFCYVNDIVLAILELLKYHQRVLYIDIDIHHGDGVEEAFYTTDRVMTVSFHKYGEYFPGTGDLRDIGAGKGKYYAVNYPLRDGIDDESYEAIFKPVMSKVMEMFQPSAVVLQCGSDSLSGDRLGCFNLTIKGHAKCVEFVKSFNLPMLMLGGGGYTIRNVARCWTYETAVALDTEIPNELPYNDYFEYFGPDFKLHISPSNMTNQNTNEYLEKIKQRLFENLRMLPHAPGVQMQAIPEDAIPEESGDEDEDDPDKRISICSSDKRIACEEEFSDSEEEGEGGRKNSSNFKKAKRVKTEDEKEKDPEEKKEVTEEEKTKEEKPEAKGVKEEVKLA
Sequence of LSD1-CoREST-HDAC1 complex (Q9UKL0 86-485 partner limits assumed, other chains not shown): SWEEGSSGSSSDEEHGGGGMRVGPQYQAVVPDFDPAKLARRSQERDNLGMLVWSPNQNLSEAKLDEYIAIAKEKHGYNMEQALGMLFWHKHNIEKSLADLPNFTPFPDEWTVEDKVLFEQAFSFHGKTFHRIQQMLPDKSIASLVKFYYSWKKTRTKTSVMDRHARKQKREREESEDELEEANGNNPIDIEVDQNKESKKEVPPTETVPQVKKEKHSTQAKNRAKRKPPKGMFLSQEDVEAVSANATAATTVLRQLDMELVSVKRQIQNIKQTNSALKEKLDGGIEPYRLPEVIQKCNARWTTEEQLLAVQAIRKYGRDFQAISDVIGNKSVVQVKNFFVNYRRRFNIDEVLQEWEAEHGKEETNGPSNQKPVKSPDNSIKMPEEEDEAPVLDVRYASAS

For the compound `CC(=O)Nc1ccc(C(=O)Nc2ccccc2NC(=O)OC(C)(C)C)cc1` [Compound 5], the “HDAC inhibition of the LSD1-CoREST-HDAC1 complex (in words)” value in assay [1] is reported as “no HDAC inhibition”.

For `CC(=O)Nc1ccc(C(=O)Nc2ccccc2N)cc1` [CI-994], in assay [2], the Cell death worked out at 73%. Take `Cc1[nH]c2ccccc2c1CCNCc1ccc(/C=C/C(=O)NO)cc1` [Panobinostat]: the “H3K56 acetylation increase, fold compared to non-treated cells” value in assay [3] is 15-20 fold.
